Only some compounds are listed: those with a hit (about 2.2% of all), similar ones and a draw of the others.
core dimer inh = inhibitors of HCV core protein dimerization, primary screen, biochemical, TR-FRET, high-throughput; inhibition, % at 5 µM; 300,000 compounds, 0.33% hits; TR-FRET GST/Flag-core106 dimerization, 1536-well;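 active = inhibition above the mean of all tested compounds plus 3 SD, set per screening campaign, cut at about 45% in these data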
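System – GST-tagged and Flag-tagged HCV core protein residues 1-106 · Repeats – one well for each compound · Technique – TR-FRET 671 and 617 nm emission · Doses – one concentration, 5 µM, in 0.5% DMSO · Times – 4 h, 22.5 °C incubation · Also added – Eu donor and XL665 acceptor anti-tag antibodies · Measure – percent inhibition of core106 dimerization signal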
HCV NS3 hel inh = inhibitors of HCV NS3 helicase, primary screen, biochemical, Cy5 molecular beacon fluorescence. Hepatitis C virus NS3 helicase. NS3 helicase DNA unwinding. inhibition, % at 10.9 µM. 290,000 compounds, 0.56% hits. AID 1800, 2009;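 active = inhibition above the mean of all tested compounds plus 3 SD, set per campaign, cut at about 35% in these data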
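Control set: DMSO versus 110 µM thioflavine S; Material: NS3 helicase fragment of HCV; Measured by: Cy5 fluorescence at 0 and 60 min, beacon hairpin quenching; Read-out basis: percent inhibition from t60/t0 fluorescence ratio; Times: reaction time 60 min, 25 °C; Repeats: single replicate; Compound dosing: single dose, 10.9 µM nominal final, DMSO 0.8% final.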
GRK2 inh = compounds blocking aptamer binding on GRK2 – biochemical, human GRK2, bead flow cytometry, HTS, primary screen | Beta-adrenergic receptor kinase 1 (Homo sapiens), P25098 | FAM-aptamer displacement from GRK2 | 330,000 compounds, 0.59% hits | inhibition of aptamer binding, % at 10 µM;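 active = inhibition of aptamer binding above 40%, roughly 3 SD of noise, on plates passing a quality check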;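 also: median bead fluorescence of bound FAM aptamer so fluorescent compounds give negative values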
GPR7 antagonist = GPR7 receptor antagonists, primary screen, cell-based, fluorescence, single concentration; inhibition, % at 4.4 µM; Neuropeptides B/W receptor type 1 (Homo sapiens), P48145; GPR7-expressing cells, fluorescence antagonist assay; 290,000 compounds, 1.1% hits; AID 1861, 2009; in the data active = inhibition above about 16%, passing the limit was not always enough;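 also: cells stimulated with the agonist NPW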
FID counter = compounds displacing fluorescent DNA intercalator, primary screen, artefact control for HCV NS3 helicase inhibitor project, biochemical, FID fluorescence. DNA fluorescent intercalator displacement. inhibition, % at 7.9 µM. 290,000 compounds, 0.17% hits. AID 1845, 2009; in the data active = inhibition above about 37%;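 also: higher means more ethidium bromide displaced from hairpin DNA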
DAGLB inh = DAGLB lipase inhibitors, primary screen, biochemical, fluorescence, HTS; HEK293T DAGLB membrane lysate, EnzChek fluorogenic substrate; AID 504411, 2011; 340,000 compounds, 0.059% hits; inhibition, % at 5.17 µM; Diacylglycerol lipase-beta (Homo sapiens), Q8NCG7; in the data active = inhibition above about 34%
Target sequence (Q8NCG7 whole entry, looked up): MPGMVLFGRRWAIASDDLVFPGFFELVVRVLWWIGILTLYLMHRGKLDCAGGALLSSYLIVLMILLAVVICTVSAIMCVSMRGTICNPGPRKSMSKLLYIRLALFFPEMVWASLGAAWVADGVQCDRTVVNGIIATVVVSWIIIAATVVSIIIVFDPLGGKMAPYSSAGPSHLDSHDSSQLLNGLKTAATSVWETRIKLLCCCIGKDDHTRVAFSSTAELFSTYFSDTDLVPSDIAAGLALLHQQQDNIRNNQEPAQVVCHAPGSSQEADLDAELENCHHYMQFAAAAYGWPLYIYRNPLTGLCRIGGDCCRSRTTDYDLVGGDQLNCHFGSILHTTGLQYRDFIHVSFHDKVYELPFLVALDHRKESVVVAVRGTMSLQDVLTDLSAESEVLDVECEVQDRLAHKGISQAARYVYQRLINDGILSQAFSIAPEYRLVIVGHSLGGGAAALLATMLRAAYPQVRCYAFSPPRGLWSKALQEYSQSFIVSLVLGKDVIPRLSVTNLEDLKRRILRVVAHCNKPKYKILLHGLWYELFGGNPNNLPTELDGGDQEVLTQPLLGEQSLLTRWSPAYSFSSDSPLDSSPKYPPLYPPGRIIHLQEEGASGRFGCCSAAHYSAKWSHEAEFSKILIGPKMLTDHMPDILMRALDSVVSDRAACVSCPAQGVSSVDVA
GPR7 antag conf = GPR7 receptor antagonists, confirmation, cell-based, fluorescence, single concentration; shares compounds with GPR7 antagonist; GPR7-expressing cells, calcium fluorescence antagonist mode; inhibition, % at 4.4 µM; 2,400 compounds, 52% hits; AID 1952, 2009; in the data active = inhibition above about 24%;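 also: stimulated with the GPR7 agonist NPW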
MCHR1 antag = MCHR1 antagonists in cells, counter-screen for GPR7 antagonist project, cell-based, fluorescence, human | 2,400 compounds, 62% hits | shares compounds with GPR7 antagonist | MCHR1-expressing cells, fluorescence antagonist assay | inhibition, % at 4.4 µM; in the data active = inhibition above about 22%
Each line names hits and unclear results; the compound was inactive in the other large screens (follow-up assays come after a bar, where shown).

CCOC(=O)c1c(N2C(=O)Nc3cc(Cl)c(Cl)cc3N2O)sc2c1CCCCC2	none
Cc1c(Cl)sn(-c2ccc(Cl)cc2)c1=O	GPR7 antagonist 25 (no result: core dimer inh, GRK2 inh) | GPR7 antag conf 73 | MCHR1 antag 91
COc1ccc(NS(=O)(=O)c2cccc(C(=O)NNC(=O)c3ccccc3O)c2)cc1	none (no result: HCV NS3 hel inh, GPR7 antagonist, FID counter)
CN(c1ccccc1)S(=O)(=O)c1cccc(NC(=O)CSc2nccc(=O)[nH]2)c1	none (no result: core dimer inh, HCV NS3 hel inh, GPR7 antagonist, FID counter)
Nc1ccccc1-c1nc2ccccc2c(=O)o1	GPR7 antagonist 49.2 | GPR7 antag conf inactive | MCHR1 antag inactive
COc1ccc(NC(=O)C2CCN(S(=O)(=O)c3ccc4c(c3)NC(=O)C(C)S4)CC2)cc1 (stereo unspecified)	none
Cc1noc(/C=C/N(C)C)c1S(=O)(=O)N1CCCC(C(=O)NC2CCCCC2)C1 (stereo unspecified)	none
O=C(NCc1cccnc1)c1cc(-c2ccc(Cl)cc2)oc1C(F)(F)F	GPR7 antagonist 34.0 | GPR7 antag conf 24.2 | MCHR1 antag inactive
Cc1ccc(/C=C2\SC(=S)N(CCC(=O)N3CCCCC3)C2=O)cc1	none
COc1ccc(N(C)S(=O)(=O)c2cccc(C(=O)NC3CCCCC3C)c2)cc1 (stereo unspecified)	GPR7 antagonist 43 | GPR7 antag conf 42 | MCHR1 antag 39
O=C(CCCc1cccs1)N1CCN(S(=O)(=O)c2ccccc2Br)CC1	GPR7 antagonist 29 | GPR7 antag conf inactive | MCHR1 antag 25
CC(CC(=O)NC1CCCC1)c1ccccc1 (stereo unspecified)	GPR7 antagonist 34 | GPR7 antag conf inactive | MCHR1 antag inactive
COc1ccc(OC)c(NC(=O)c2ccc(OC3CSC3)cc2)c1	none
O=C(c1ccco1)N(CCC(c1ccccc1)c1ccco1)Cc1ccc(F)cc1 (stereo unspecified)	none
CCn1nc(C(C)C)cc1C(=O)N1CCCC(CO)(Cc2ccc(F)cc2F)C1 (stereo unspecified)	GPR7 antagonist 28 | GPR7 antag conf inactive | MCHR1 antag 27
CCN(CC)CCNC(=O)c1nn(-c2ccc(Cl)cc2)c2c1CCc1cc(OC)ccc1-2	none (no result: core dimer inh, HCV NS3 hel inh, GRK2 inh, GPR7 antagonist, FID counter)
COc1ccc(N(C)S(=O)(=O)c2cccc(C(=O)NCC3CCCCC3)c2)cc1	GPR7 antagonist 26 (no result: core dimer inh, GRK2 inh) | GPR7 antag conf 38 | MCHR1 antag 38
CC(=O)Nc1ccc(S(=O)(=O)NCCC(=O)OC(C)C(=O)c2ccc(C)cc2)cc1 (stereo unspecified)	GPR7 antagonist 27 | GPR7 antag conf inactive | MCHR1 antag 45
O=C(CSc1nnc(-c2cccc(S(=O)(=O)N3CCCC3)c2)n1-c1ccccc1)Nc1ccc(C(=O)O)cc1	GPR7 antagonist 26 | GPR7 antag conf inactive | MCHR1 antag inactive
CCOc1cc(/C=C2/COc3ccccc3C2=O)ccc1OCC(=O)N(C)C	GPR7 antagonist 24 (no result: core dimer inh, GRK2 inh) | GPR7 antag conf inactive | MCHR1 antag 21
C#CCOCCOCCOCCNc1nc(N2CCN(C(=O)[C@H](CCC(=O)O)n3cc(C(N)CO)nn3)CC2)nc(N2CCN(C(=O)[C@H](Cc3ccc(O)cc3)n3cc(C(N)CC(C)C)nn3)CC2)n1 (stereo partly specified)	none (no result: DAGLB inh)
O=C(CCN1C(=O)/C(=C\c2ccccc2)SC1=S)N1CCCCC1	GPR7 antagonist 22 | GPR7 antag conf inactive | MCHR1 antag inactive
COc1ccc(C(CNC(=O)COc2cc(C)c(Cl)c(C)c2)N2CCCCC2)cc1 (stereo unspecified)	GPR7 antagonist 28 | GPR7 antag conf 36 | MCHR1 antag 59
c1ccc(C[C@H]2CN=C(Nc3ccccc3)N2CCCC2CCCC2)cc1	GPR7 antagonist 46 | GPR7 antag conf 51 | MCHR1 antag 34
CCOc1ccc(C(=O)NNC(=O)CCNC(=O)c2ccco2)cc1OC	none (no result: HCV NS3 hel inh, GPR7 antagonist, FID counter)
CC1=NN(c2ccc(C(=O)OC(C)C)cc2)C(=O)/C1=C\C=C\c1ccco1	none
Clc1ccc(C(c2nnnn2CCc2ccccc2)N2CCSCC2)cc1 (stereo unspecified)	GPR7 antagonist 27.9 | GPR7 antag conf 31.2 | MCHR1 antag 40.9
O=C1c2cccc(OCC(=O)N3CCCc4ccccc43)c2CCN1Cc1ccc(F)cc1	GPR7 antagonist 28 | GPR7 antag conf 41 | MCHR1 antag 77
O=C(CCS(=O)(=O)c1ccccc1)Nc1ccc(S(=O)(=O)Nc2ncccn2)cc1	none
O=C(Nc1ccc(N2CCN(c3ccc(C(F)(F)F)cn3)CC2)nc1)c1cccs1	none
Cc1ccnc(Nc2nc(-c3ccc(O)c(O)c3)cs2)c1	GPR7 antagonist 40.6 | GPR7 antag conf 56.9 | MCHR1 antag 48.3
CCOC(=O)C1=C(C)N=C2SCCC(=O)N2[C@@H]1c1cccs1	none
CSc1nc(C)cc(Oc2ccccc2)n1	none
COC(=O)c1ccc(NC(=O)C2CCN(C(=O)Nc3ccccc3)CC2)cc1	none (no result: core dimer inh, HCV NS3 hel inh, GPR7 antagonist, FID counter)
CC1=NN(c2ccccc2)C(=O)/C1=C\C=C1\N(C)c2ccccc2C1(C)C	none
CC(=O)c1ccc(OCC(O)CN(C)CCOc2ccc(Br)cc2)cc1 (stereo unspecified)	GPR7 antagonist 23.4 | GPR7 antag conf 37.0 | MCHR1 antag 54.8
C=CCCC(=O)NC1CC(C)(C)Cc2c1cnn2-c1ccc(OC)cc1 (stereo unspecified)	GPR7 antagonist 26 | GPR7 antag conf inactive | MCHR1 antag inactive
Cc1nc(Cl)c(C(=O)NCc2ccccc2)c(C)c1Cl	none
COc1ccc(C2C(C(=O)c3ccc(C)o3)=C(O)C(=O)N2Cc2ccco2)cc1OC (stereo unspecified)	none
Cn1cccc1C(=O)NC(=O)COC(=O)CNC(=O)CNC(=O)c1ccc(Cl)cc1Cl	GPR7 antagonist 27 | GPR7 antag conf inactive | MCHR1 antag inactive
CN1C/C(=C/c2ccncc2)C(=O)/C(=C/c2ccncc2)C1	none
CCOC(=O)N1CCC(=NNC(N)=O)C1	none (no result: core dimer inh, HCV NS3 hel inh, GRK2 inh, GPR7 antagonist, FID counter)
Cc1ccc(C)c(S(=O)(=O)N2CCN(C(=O)c3cc(S(=O)(=O)NCc4ccccc4)ccc3C)CC2)c1	GPR7 antagonist 43.7 | GPR7 antag conf 25.8 | MCHR1 antag 34.4
COc1ccc(Nc2oc(-c3ccc(OC)cc3)nc2C#N)cc1	none
CCCCN1C(=O)C(=O)N(CC(=O)Nc2ccccc2C(=O)OCC)C1=O	none
CCC(=O)c1cn(CC(=O)Nc2ccccc2F)c2ccccc12	none
Cc1ccc(NC(=O)C(C)OC(=O)CCNS(=O)(=O)c2ccc(C)cc2)cc1 (stereo unspecified)	none
COc1cc(OC)c(CN2CCc3c([nH]c4ccccc34)C2)cc1Br	GPR7 antagonist 29 | GPR7 antag conf inactive | MCHR1 antag inactive

Source: PubChem BioAssay
